L929 necroptosis – blocks zVAD induced death of L929 cells; viability rescue, % at 10 µM; L929 zVAD necroptosis rescue, ATP luminescence, 24 h; with zVAD 60 µM; 220,000 tested, 0.38% active;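 active means activation, scaled between plate controls, above about 75%, limit read from the data; inactive means activation under that limit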;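 further: 0% = zVAD with DMSO and 100% = DMSO alone without zVAD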
PERK inh – inhibitors of human PERK kinase; Q9NZJ5; CHO PERK-DD fusion, SEAP luminescence translation reporter; inhibition, % at 5.6 µM; 220,000 tested, 0.17% active;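 active means inhibition above the mean inhibition of all tested compounds plus 3 SD, set separately per screening campaign, cut at about 2.9% in these data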;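 further: PERK kinase domain activated by AP20187 dimerizer at 100 nM; 0% = DMSO with dimerizer and 100% = rapamycin at 8.4 µM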
Target sequence (Q9NZJ5 whole entry, looked up, the tested form may be a part): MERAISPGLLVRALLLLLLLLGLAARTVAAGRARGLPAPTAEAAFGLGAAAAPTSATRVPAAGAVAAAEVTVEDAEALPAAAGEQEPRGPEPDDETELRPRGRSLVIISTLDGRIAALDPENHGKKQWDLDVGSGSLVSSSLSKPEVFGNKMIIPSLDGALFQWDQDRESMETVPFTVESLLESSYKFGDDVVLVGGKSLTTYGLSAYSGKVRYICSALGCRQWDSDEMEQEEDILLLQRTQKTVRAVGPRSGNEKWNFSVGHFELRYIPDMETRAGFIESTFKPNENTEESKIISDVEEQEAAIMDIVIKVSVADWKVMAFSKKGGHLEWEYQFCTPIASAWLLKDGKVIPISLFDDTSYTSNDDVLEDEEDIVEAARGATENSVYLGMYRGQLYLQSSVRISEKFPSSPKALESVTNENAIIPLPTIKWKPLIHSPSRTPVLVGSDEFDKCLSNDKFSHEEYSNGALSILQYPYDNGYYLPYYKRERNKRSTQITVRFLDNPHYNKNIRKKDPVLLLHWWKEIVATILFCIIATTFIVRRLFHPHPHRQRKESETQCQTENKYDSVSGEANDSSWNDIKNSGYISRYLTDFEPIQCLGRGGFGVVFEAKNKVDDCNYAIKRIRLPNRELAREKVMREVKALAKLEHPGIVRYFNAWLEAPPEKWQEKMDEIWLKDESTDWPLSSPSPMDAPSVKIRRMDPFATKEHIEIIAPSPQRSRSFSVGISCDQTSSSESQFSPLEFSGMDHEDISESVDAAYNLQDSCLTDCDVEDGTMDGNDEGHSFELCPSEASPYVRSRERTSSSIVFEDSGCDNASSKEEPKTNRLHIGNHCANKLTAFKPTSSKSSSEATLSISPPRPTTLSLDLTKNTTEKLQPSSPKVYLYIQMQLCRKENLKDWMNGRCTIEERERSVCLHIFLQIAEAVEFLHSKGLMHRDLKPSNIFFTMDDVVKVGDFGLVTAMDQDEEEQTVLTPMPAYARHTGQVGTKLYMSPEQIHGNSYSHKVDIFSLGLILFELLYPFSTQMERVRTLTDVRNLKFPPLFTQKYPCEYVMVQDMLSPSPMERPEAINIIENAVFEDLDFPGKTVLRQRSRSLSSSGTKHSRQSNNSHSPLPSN
TNF necrop inh – inhibitors of TNF-alpha induced necroptosis in Jurkat FADD-/- cells. activation (protection from cell death), % at 10 µM. AID 463075. Jurkat FADD-/- TNF necroptosis rescue, ATP luminescence, 24 h; 0 = TNF only, 100 = no-TNF cells. 220,000 tested, 0.068% active;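 active means activation, meaning protection from cell death, of at least 50% relative to plate controls; inactive means activation below 50%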;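 further: necroptosis triggered by 40 ng/mL TNF-alpha added together with compound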
HMGR II inh – blocks class II HMG-CoA reductase of Enterococcus faecalis | AID 1066 | purified E. faecalis HMGR, NADPH absorbance 340 nm kinetic | 190,000 tested, 0.41% active | inhibition, % at 10 µM;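 active means inhibition above a set limit, the median over all tested compounds plus 3 SD, cut at about 9.5% in these data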;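 further: enzyme runs in reverse so mevalonate oxidation gives rising NADPH absorbance; 0% = complete reaction with DMSO and 100% = background rate lacking mevalonate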
Rad51 HR inh – blocks human Rad51 in homologous recombination; Q06609; AID 1385; 200,000 tested, 0.085% active; hRad51 DNA strand exchange, fluorescence dequenching; inhibition, % at 10 µM;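 active means inhibition above 40% at the single screening dose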;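 further: 0% = DMSO control wells and 100% = blanks with heterologous ssDNA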
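System: human Rad51 nucleoprotein filaments preassembled on unlabelled ssDNA. Reagent: labelled 47-mer dsDNA for strand exchange. Schedule: 30-min compound preincubation and 15-min exchange, both room temperature. Measured by: FRET fluorescence dequenching, excitation 485 nm, emission 520 nm. Read-out: Fluorescence-based percent inhibition, control- and blank-normalised. Benchmarks: plate controls and plate blanks.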
zVAD necrop conf – confirmed blocker of zVAD induced death in L929 cells | activation (protection from necroptosis), % at 10 µM | L929 zVAD-induced necroptosis rescue, ATP luminescence, 24 h | shares compounds with L929 necroptosis | 760 tested, 16% active;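 active means mean protection from necroptosis of at least 50% over duplicate tests; inactive means mean protection below 50%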;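 further: 0% = cells with zVAD alone and 100% = vehicle cells without zVAD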
Starred values were filed as active, the others as inactive; i = inactive; . = no result given. Most compounds without a hit are left out; they make up all but 1% or so of the library.

SMILES | L929 necroptosis | PERK inh | TNF necrop inh | HMGR II inh | Rad51 HR inh | zVAD necrop conf
O=C(Oc1ccc(-c2cnc3ccccc3n2)cc1)c1ccc(Cl)c([N+](=O)[O-])c1 | 87* | 0 | 0 | 1 | 6 | 2
Cn1cc(C(=O)N/N=C/c2cccs2)c2ccccc21 | 81* | 0 | -3 | -5 | 2 | 5
COc1ccc(CC(=O)Nc2nnc(C(C)C)s2)cc1 | 82* | 0 | 2 | -6 | 14 | 1
Cc1cc(C)nc(Nc2nc3ccccc3[nH]2)n1 | 0 | 0 | -1 | 2 | -2 | .
COCCNC(=O)C(=O)NNC(=O)c1ccccc1OC | 1 | 1 | 0 | -3 | 6 | .
Cc1ccccc1NC(=O)C(=Cc1ccc(C(=O)O)cc1)C(=O)Nc1ccccc1C | 79* | 1 | 43 | 2 | 4 | 38
CCCc1[nH]nc2c1C(c1ccncc1)C(C#N)=C(N)O2 (centres undefined) | 2 | -1 | 0 | -6 | 9 | .
O=C(/C=C/c1ccc(Cl)cc1)Nc1nccs1 | 77* | 1 | 30 | 2 | 4 | 19
CCCS(=O)(=O)c1ccc(COC(=O)c2ccc(NC(C)=O)cc2)cc1 | 79* | 0 | 2 | -4 | 5 | 0
Cc1nnc(NC(=O)C2(c3ccccc3)CCOCC2)s1 | 0 | 0 | -1 | -5 | 4 | .
Cc1ccnc(NC(=O)CCC(=O)N(CC(=O)NC2CCCCC2)Cc2cccs2)c1 | -1 | 0 | -5 | 3 | -8 | .
CCNc1c(NCC)c(=O)c1=O | 0 | 1 | 2 | . | . | .
Nc1c2c(=O)oc(-c3ccccc3)cc2nn1-c1ccccc1 | 90* | -1 | -15 | -6 | . | 27
O=C(Nc1nnc(-c2ccncc2)s1)Nc1ccccc1F | 78* | -1 | 4 | -1 | 9 | 4
CCCN1C(=O)/C(=C/c2ccc3c(c2)OCO3)NC1=S | 87* | 0 | 46 | -1 | -6 | 90*
O=c1[nH]c(CSc2nnc3ccccn23)nc2cc(C(F)(F)F)ccc12 | 0 | 1 | 0 | 0 | . | .
Fc1cccc(F)c1/C=N/Nc1ccccn1 | 90* | 1 | 13 | -2 | 26 | 24
COc1ccc(C(=O)NNC(=O)Nc2ccc(Cl)cc2)cc1 | 81* | 1 | 1 | -1 | 7 | 2
CC1=NN(c2ccccc2)C(=O)/C1=C\C=C\c1ccccc1 | 4 | 0 | -27 | . | 11 | .
CCOC(=O)c1nnn(-c2nonc2N)c1-c1cccs1 | 4 | 1 | 2 | 2 | 4 | .
COc1ccc(NC(=O)Nc2cccc(C(F)(F)F)c2)cn1 | 77* | 0 | 4 | -13 | 3 | 4
COc1ccc(CN2CCCC(C(=O)c3cccc(C(F)(F)F)c3)C2)cc1O (centres undefined) | 0 | 0 | 1 | 0 | -4 | .
COC(=O)c1c(C)[nH]c(O)c1C=Nc1ccc(C(C)C)cc1 | 82* | 1 | -1 | 1 | -17 | 4
CCn1ncc(CN2CCCC(CNC(=O)c3ccc(F)cc3)C2)c1C (centres undefined) | 0 | 0 | 0 | -2 | 7 | .
O=C(Cn1nnc(-c2ccc(Cl)cc2)n1)NCC1CCCCC1 | 88* | 2 | -4 | 0 | 2 | 44
SMILES | L929 necroptosis | PERK inh | TNF necrop inh | HMGR II inh | Rad51 HR inh | zVAD necrop conf
c1ccc2c3c([nH]c2c1)-c1[nH]ncc1CC3 | 91* | 0 | 95* | 2 | -7 | 93*
CCCCNC(=O)c1ccc2c(c1)ncn2C1CCCCC1 | 79* | 0 | 2 | -5 | 2 | 33
CC(C)C(=O)Nc1cccc(C(=O)Nc2nccs2)c1 | 77* | 0 | -2 | -7 | 9 | 13
CCc1nnc(NC(=O)Cc2ccc(Br)cc2)s1 | 4 | 2 | 3 | 2 | -2 | .
Cc1cnc([N+](=O)[O-])n1CCOC(=O)NC(=O)c1ccc(F)cc1 | 1 | 0 | -1 | -8 | 7 | .
CCC(=O)Nc1nc2ccc(S(C)(=O)=O)cc2s1 | 63 | 0 | -6 | -7 | -7 | .
COCCOC(=O)C1=C(C)OC(N)=C(C#N)C1c1cc2cccc(C)c2nc1Cl (centres undefined) | 40 | 0 | -1 | -4 | -25 | .
NC(=O)NOCc1ccc(Cl)cc1Cl | 84* | 1 | 2 | 0 | 7 | 26
COc1ccc(Nc2ccccc2N)cc1 | 92* | 0 | -9 | -4 | -29 | 24
COc1ccc(NC(=O)Nc2ccc(Cc3ccncc3)cc2)cc1OC | 82* | -1 | 0 | -2 | 2 | 37
CC(=O)c1c(C)[nH]c(C(=O)OCc2cccc(Cl)c2)c1C | 79* | 1 | -1 | -2 | 15 | 8
CC(=O)Nc1ccc(Nc2ncc([N+](=O)[O-])c(Nc3ccc(NC(C)=O)cc3)n2)cc1 | 90* | 1 | -11 | 5 | . | 26
CC(=O)c1c(C)[nH]c(C(=O)OCc2c(F)cccc2Cl)c1C | 1 | 0 | -1 | -8 | -2 | .
COc1ccccc1NC(=O)Nc1ccc(Cc2ccncc2)cc1 | 78* | 0 | 4 | 2 | . | 38
CCOc1ccc(/C=N/Nc2ccccn2)cc1OC | 80* | -1 | 23 | -1 | -7 | 4
Fc1ccc(NC(=S)N2CCCC(c3ccccc3)=N2)cc1 | 0 | -1 | 1 | . | -6 | .
Cc1ccc(NC(=O)C(OC(=O)c2ccc(NC(N)=O)cc2)c2ccccc2)cc1Cl (centres undefined) | 85* | 1 | 8 | 3 | -3 | 70*
N#CCCN(Cc1cccs1)C(=O)Nc1ccccc1 | 1 | 0 | 3 | . | 4 | .
CCOC(=O)c1sc(NC(=O)CC)c(C#N)c1C | 4 | 0 | -1 | -4 | 3 | .
O=C(C1=NNCC1c1ccc(Cl)cc1)C1CO1 (centres undefined) | 89* | 0 | 57* | -4 | . | 94*
O=c1/c(=C/c2ccco2)sc2n1CN(c1ccccc1)CN=2 | 0 | 0 | 0 | -2 | . | .
CCN1CCN(Cc2ccc(NC(=O)c3cc(NC(=O)c4ccc5n[nH]nc5c4)cc(OC)c3)cc2C(F)(F)F)CC1 | 0 | . | 2 | . | -1 | .
CCCC(=O)OCC(=O)Nc1ccc2[nH]c(=O)[nH]c2c1 | 1 | 1 | -1 | 5 | 9 | .
NC(=S)N/N=C1\CCSc2ccc(Cl)cc21 | 1 | 0 | -2 | . | 13 | .
CCn1cnc2cc(NS(=O)(=O)c3ccc(C)cc3)ccc21 | 0 | -1 | 2 | 3 | 1 | .
Cn1nnnc1SCc1ccc(Cl)cc1 | 83* | 1 | 32 | 1 | 1 | 8
CC(=O)Nc1ccc(C(=O)OCC(=O)NC(=O)NC2CCCCC2)cc1 | 80* | -1 | -2 | 1 | 2 | 43

Compound activity from PubChem.
